Square brackets hold non-standard residues; d marks the D form. Peptide text beside a SMILES is read from it. * marks the point of attachment. Tyr(Nα,Nα-allyl2) = C=CCN(CC=C)[C@@H](Cc1ccc(O)cc1)C(=O)*; Aib = CC(C)(N)C(=O)O
How the values were obtained:
[1] = molecular target: Mu-type opioid receptor (Bos taurus, UniProt P79350); assay: Evaluation for the inhibition of mu opioid binding to bovine striatal membranes by the affinity ligand 0.25 nM [3H]DAMGO radiolabeled opioid; set-up: species or system Striatum, Membrane
Sequence of Mu-type opioid receptor (P79350 whole entry): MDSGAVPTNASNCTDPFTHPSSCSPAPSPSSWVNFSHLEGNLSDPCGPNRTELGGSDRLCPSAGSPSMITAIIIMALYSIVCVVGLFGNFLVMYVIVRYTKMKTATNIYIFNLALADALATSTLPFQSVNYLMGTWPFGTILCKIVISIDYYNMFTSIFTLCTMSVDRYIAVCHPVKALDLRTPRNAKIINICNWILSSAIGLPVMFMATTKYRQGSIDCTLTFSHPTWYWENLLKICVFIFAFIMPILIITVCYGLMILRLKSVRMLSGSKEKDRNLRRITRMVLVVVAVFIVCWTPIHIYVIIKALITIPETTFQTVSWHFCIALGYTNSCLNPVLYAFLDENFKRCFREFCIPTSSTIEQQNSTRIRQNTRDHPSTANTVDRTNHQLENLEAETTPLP
How it was run: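 Competition binding on bovine striatal membranes: twelve compound concentrations with radioligand in 1 mL of 50 mM Tris-HCl pH 7.5 at 25 °C, with 5 mM MgCl2 and 0.1 mM PMSF. Incubation was 60 min for [3H]DAMGO and [3H]U69,593 and 4 h for [3H]pCl-DPDPE. […] Filtration used PEI-soaked filters for the κ and δ ligands. Mean IC50 ± SE, three experiments.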

[2] = molecular target: Mu-type opioid receptor (Bos taurus) (UniProt P79350); assay: Effect of DTT on Wash-Resistant Inhibition of [3H]DAMGO by 10 nM
Sequence of Mu-type opioid receptor (Bos taurus) (P79350 whole entry): as above
How it was run: (§1)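 They were then given 40 mM DTT for 10 min at 4 °C in 2 mL of 50 mM Tris-HCl pH 7.5, followed by four centrifugal washes. […] Results are % of control without ligand or DTT; mean ± SE, three experiments in triplicate.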

[3] = molecular target: Delta-type opioid receptor (Homo sapiens) (UniProt P41143); assay: Evaluation for the ability of delta opioids to protect the [3H]DAMGO binding site from alkylation; details: Bos taurus
Sequence of Delta-type opioid receptor (Homo sapiens) (P41143 whole entry): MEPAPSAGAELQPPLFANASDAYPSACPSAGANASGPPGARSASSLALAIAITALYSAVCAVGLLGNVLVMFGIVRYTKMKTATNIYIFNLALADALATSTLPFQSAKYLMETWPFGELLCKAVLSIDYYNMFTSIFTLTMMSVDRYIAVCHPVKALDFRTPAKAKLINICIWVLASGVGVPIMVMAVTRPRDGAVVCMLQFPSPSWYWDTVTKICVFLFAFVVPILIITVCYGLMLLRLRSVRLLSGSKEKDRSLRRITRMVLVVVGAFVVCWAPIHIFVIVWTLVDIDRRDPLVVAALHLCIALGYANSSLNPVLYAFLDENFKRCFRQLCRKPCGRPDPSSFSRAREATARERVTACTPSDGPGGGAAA
How it was run: (§2)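 Protection assay on TPCK-pretreated calf striatal membranes. Membranes were preincubated with 100 nM protecting opioid in 50 mM Tris-HCl pH 7.5 for 30 min at 37 °C. The disulfide ligand (40 or 80 nM) was then added for 2 min at 37 °C in 2 mL. After four centrifugal washes, 0.25 nM [3H]DAMGO binding was measured. Results are % of untreated control; mean ± SE, three experiments in triplicate.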

[4] = molecular target: Kappa-type opioid receptor (Homo sapiens) (UniProt P41145); assay: Evaluation for the ability of kappa opioids to protect the [3H]-DAMGO binding site from alkylation; details: Bos taurus; how it was run: as §2
Sequence of Kappa-type opioid receptor (Homo sapiens) (P41145 whole entry): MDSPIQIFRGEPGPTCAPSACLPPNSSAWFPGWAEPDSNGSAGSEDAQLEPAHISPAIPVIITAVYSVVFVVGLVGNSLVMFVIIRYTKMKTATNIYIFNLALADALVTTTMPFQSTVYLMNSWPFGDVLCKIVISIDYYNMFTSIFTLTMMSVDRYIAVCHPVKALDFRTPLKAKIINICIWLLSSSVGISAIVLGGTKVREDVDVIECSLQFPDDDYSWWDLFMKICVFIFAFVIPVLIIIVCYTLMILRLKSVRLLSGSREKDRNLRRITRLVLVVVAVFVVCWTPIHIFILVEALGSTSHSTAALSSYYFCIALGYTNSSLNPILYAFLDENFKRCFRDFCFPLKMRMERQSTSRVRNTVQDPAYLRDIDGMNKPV

[5] = molecular target: Mu-type opioid receptor (Bos taurus) (UniProt P79350); assay: Evaluation for the ability of mu opioid to protect the [3H]DAMGO binding site from alkylation
[6] = molecular target: Mu-type opioid receptor (Bos taurus) (UniProt P79350); assay: Evaluation for the ability of mu opioids to protect the [3H]DAMGO binding site from alkylation; how it was run: as §2
[7] = molecular target: Mu-type opioid receptor (Bos taurus) (UniProt P79350); assay: Effect of DTT on Wash-Resistant Inhibition of [3H]DAMGO at 10 nM of the compound; how it was run: as §1

Row | SMILES | IC50 [1] [nM] | Activity [5] | also measured
1 | O=C(CSSCC(=O)N[C@@]12CCC(=O)[C@@H]3Oc4c(O)ccc5c4[C@@]31CCN(CC1CC1)[C@@H]2C5)N[C@@]12CCC(=O)[C@@H]3Oc4c(O)ccc5c4[C@@]31CCN(CC1CC1)[C@@H]2C5 | 3.29 |  | inhibition [2]: 63%; Activity [3]: 25; Activity [4]: 30
2 | CN1CC[C@]23c4c5ccc(O)c4O[C@H]2[C@@H](O)C=C[C@H]3[C@H]1C5 |  | 67 | 
3 | C=CCN(CC=C)[C@@H](Cc1ccc(O)cc1)C(=O)NC(C)(C)C(=O)NC(C)(C)C(=O)N[C@@H](Cc1ccccc1)C(=O)N[C@@H](CC(C)C)C(=O)O ({Tyr(Nα,Nα-allyl2)}-[Aib][Aib]FL-OH) |  | 24 | 
4 | Oc1ccc2c3c1O[C@H]1c4[nH]c5ccccc5c4C[C@@]4(O)[C@@H](C2)N(CC2CC2)CC[C@]314 |  | 25 | 
5 | CN1CC[C@]23c4c5ccc(O)c4O[C@H]2C(=O)CC[C@@]3(NC(=O)CSSCC(=O)N[C@@]23CCC(=O)[C@@H]4Oc6c(O)ccc7c6[C@@]42CCN(C)[C@@H]3C7)[C@H]1C5 | 0.4 |  | Activity [6]: 25; inhibition [7]: 50%

From ChEMBL document CHEMBL1127738, “14 alpha,14' beta-[Dithiobis[(2-oxo-2,1-ethanediyl)imino]]bis (7,8-dihydromorphinone) and 14 alpha,14' beta-[dithiobis[(2-oxo-2,1- ethanediyl)imino]]bis[7,8-dihydro-N-(cyclopropylmethyl)normorphinone]: chemistry and opioid binding properties” (J Med Chem, 1994)
